Experimental data reported in ChEMBL document CHEMBL1153730, “Bioactive constituents of the stem bark of Beilschmiedia zenkeri” (J Nat Prod, 2009).
pIC50: −log10 of the molar value. Values after ≈ are worked out from the molar mass of the structure shown. Active and inactive are the calls of the source. The calls are words filed in the database; no cut-off is given here.

What was measured:
Pseudomonas agarici = experiment: Antibacterial activity against Pseudomonas agarici by agar well diffusion method; assay type: functional
Procedure, shortened: (§1)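 Agar well diffusion on pure compounds, with the value reported as MIC. Ampicillin was the positive control for B. subtilis and gentamicin for P. agarici.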

Bacillus subtilis = experiment: Antibacterial activity against Bacillus subtilis by agar well diffusion method; assay type: functional; procedure, shortened: as §1
Streptococcus minor = experiment: Antibacterial activity against Streptococcus minor by agar well diffusion method; assay type: functional
Procedure, shortened: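 Agar well diffusion run on extracts and pure compounds, following earlier reports. Ampicillin served as the positive control for this strain. Activity was reported as MIC (µM).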

Plasmodium falciparum = experiment: Antiplasmodial activity against chloroquine-resistant Plasmodium falciparum W2 rings after 48 hrs by FACS analysis; assay type: functional, organism-based; settings: W2, 48 h

| Compound | MIC (Pseudomonas agarici) [µM] | MIC (Bacillus subtilis) [µM] | Activity (Streptococcus minor) | pIC50 (Plasmodium falciparum) | Activity (Pseudomonas agarici) | Activity (Bacillus subtilis) | MIC (Streptococcus minor) [µM] |
| --- | --- | --- | --- | --- | --- | --- | --- |
| CC(C)CNC(=O)/C=C/C=C/CCCCCC/C=C/c1ccc2c(c1)OCO2 [GUINEENSINE] | 81.5 (≈ 31.3 µg/mL) | 163 (≈ 62.5 µg/mL) | inactive | 5.43 | – | – | – |
| COc1cc2c(c(OC)c1OC)[C@H](O[C@@H]1C[C@@H](c3ccccc3)Oc3cc(OC)c(OC)c(OC)c31)C[C@@H](c1ccccc1)O2 | – | – | inactive | – | inactive | inactive | – |
| COc1cc(O)c2c(c1OC)OC(c1ccccc1)CC2=O (stereo not given) | – | – | inactive | 5.03 | inactive | inactive | – |
| O=C(/C=C/c1ccccc1)NCCc1ccc2c(c1)OCO2 | – | – | inactive | – | inactive | inactive | – |
| C=C(C)[C@@H]1CC[C@]2(C(=O)O)CC[C@]3(C)[C@H](CC[C@@H]4[C@@]5(C)CC[C@H](O)C(C)(C)[C@@H]5CC[C@]43C)[C@@H]12 [BETULINIC ACID] | – | – | inactive | 5.28 | inactive | inactive | – |
| COc1cc2c(c(O)c1OC)[C@H](O[C@@H]1C[C@@H](c3ccccc3)Oc3cc(OC)c(OC)c(OC)c31)C[C@@H](c1ccccc1)O2 [BEILSCHMIEFLAVONOID B] | – | – | – | – | inactive | inactive | 198 (≈ 119 µg/mL) |
| COc1cc2c(c(OC)c1OC)[C@H](O)C[C@@H](c1ccccc1)O2 | – | – | inactive | – | inactive | inactive | – |
| CCCCCCCCCCCCCCC(=O)OC[C@@H](O)CO | – | – | inactive | – | inactive | inactive | – |
| COc1cc2c(c(OC)c1OC)[C@H](OC)C[C@@H](c1ccccc1)O2 | – | – | inactive | – | inactive | inactive | – |
